Compound activity (PubChem)
Rows were chosen to be rich in hits. Some 1.5% of all compounds tested hit in one or more screens of this group.
CRFR2-BP antag = CRF-BP/CRF-R2 complex antagonism. AID 588475. HEK293 CRF-R2/CRF-BP, CRF-induced calcium fluorescence. 350,000 compounds, 0.59% hits. inhibition, % at 11.8 µM;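 active = inhibition of the ligand-induced calcium signal above about 50% at the single tested concentration, limit read from the data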
SIRT5 block = inhibitors of human sirtuin-5 desuccinylase; inhibition, % at 15 µM; Purified SirT5, succinyl-peptide AMC, trypsin-coupled fluorescence; AID 652115; 330,000 compounds, 1.1% hits; in the data active = inhibition above about 15%
Target sequence (Q9NXA8 whole entry, looked up): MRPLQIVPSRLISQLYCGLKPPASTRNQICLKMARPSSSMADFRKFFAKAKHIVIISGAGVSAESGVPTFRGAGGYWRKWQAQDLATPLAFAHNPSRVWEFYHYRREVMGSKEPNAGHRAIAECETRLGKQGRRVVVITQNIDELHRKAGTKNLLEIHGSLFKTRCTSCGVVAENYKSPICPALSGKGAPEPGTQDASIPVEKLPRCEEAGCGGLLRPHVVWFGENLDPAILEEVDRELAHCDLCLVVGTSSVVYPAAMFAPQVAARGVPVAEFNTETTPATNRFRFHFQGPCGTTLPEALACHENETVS
PKA-R1A act = activators of PKA-R1A complex; P00514+P68181; PKA-R1A dissociation, Cy5-IP20 fluorescence polarization; scaled: DMSO 0%, 113 µM cGMP 100%; activation, % at 11.4 µM; 340,000 compounds, 0.083% hits;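 active = percent activation above the mean of all tested compounds plus 3 SD, cut at about 19% in these data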;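 note: higher means more PKAc released from R1A so a rise in polarization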
PKA-R2B activ = activates the human PKA-R2B holoenzyme complex; P22694+P31323; 340,000 compounds, 0.079% hits; AID 504700; PKA-R2B holoenzyme dissociation, Cy5-IP20 fluorescence polarization; R2B truncated from residue 108, S112A mutant; 0% DMSO only, 100% 113 µM cGMP; activation, % at 11.4 µM;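 active = activation above a cutoff set at the mean over all compounds plus 3 SD, cut at about 18% in these data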;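 note: higher means more holoenzyme dissociation and a rise in polarization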
S100A4 inh HTS = inhibitors of human S100A4 binding to myosin IIA peptide; P26447; S100A4/TAMRA-MyoIIA peptide fluorescence polarization; inhibition, % at 10.7 µM; 360,000 compounds, 0.14% hits; AID 652163;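 active = mean inhibition of at least 70% across replicates, with every replicate also reaching that level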
Target sequence (P26447 whole entry, looked up): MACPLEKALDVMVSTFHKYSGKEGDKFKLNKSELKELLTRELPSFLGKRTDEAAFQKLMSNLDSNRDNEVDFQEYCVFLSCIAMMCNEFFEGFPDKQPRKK
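assay system = human S100A4 monomer with TAMRA-labelled myosin IIA peptide | also added = labelled myosin peptide probe, 5 nM | incubation = 5 min between mix addition and reading | control set = DMSO and TFP controls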
Starred values were filed as active, the others as inactive; nt = not tested or not shown; ! = a repeat was not active.

SMILES	CRFR2-BP antag	SIRT5 block	PKA-R1A act	PKA-R2B activ	S100A4 inh HTS
CN(C)CC#Cc1ccc([C@@H]2[C@H]3CN(C(=O)c4cccc(F)c4)CC(=O)N3[C@H]2CO)cc1	nt	-10	nt	nt	-2
O=C(C[C@H]1C[C@H](C(=O)N2CCOCC2)[C@@]2(CCC3CCCC3)c3[nH]c4cc(-c5ccco5)ccc4c3CCN2C1=O)NCc1ccco1	-4	28*	-2	-1	-19
CN1C(=CC=C2C=C(I)C(=O)C(I)=C2)C(C)(C)c2ccccc21	5	2	1	6	-1
Cc1cccc(/C(N)=N/OC(=O)COc2ccc(Cl)cc2)c1	2	35*	-2	3	0
O=C(C[C@H]1C[C@H]2c3cc(NC(=O)Cc4ccncc4)ccc3O[C@H]2[C@H](CO)O1)NCCc1ccccc1	nt	0	nt	nt	7
Cn1c(Cc2ccccc2)nnc1SCc1cc(=O)n2ccsc2n1	1	2	-7	9	-6
O=C(NCc1ccc2c(c1)OCO2)c1ccc2c(c1)OCO2	0	-2	-1	3	-3
CC12CC(c3ccccc3O1)C(/C(N)=N/NC(=O)c1ccc(F)cc1)C(=O)N2 (stereo not drawn)	-14	16*	-2	7	-1
CN1CCN(CCC(=O)N/N=C/c2cc([N+](=O)[O-])ccc2OC(F)F)CC1	7	23*	-2	-6	0
COc1ccccc1C#Cc1ccc([C@@H]2[C@@H](CO)N3CCCCN(C(=O)C4CC4)C[C@H]23)cc1	nt	8	nt	nt	2
O=C(Nc1ccc2c(c1)OCO2)N1[C@@H]2CNC[C@H]1C2c1ccc(/C=C/c2ccccc2)cc1 (stereo partly drawn)	nt	5	nt	nt	-12
COc1ccccc1C(=O)NCCC(=O)Nc1ccc(OC(F)(F)F)cc1	-1	102*	-4	-6	-4
CCC1=NN2C(=N)/C(=C\c3ccc(OCCOc4ccccc4)c(OC)c3)C(=O)N=C2S1	nt	-2	nt	nt	-4
C[C@H](CO)N1C[C@H](C)[C@@H](CN(C)Cc2ccc(C(F)(F)F)cc2)Oc2ccc(N(C)C)cc2CC1=O	nt	17*	nt	nt	14
CNC(=O)c1ccccc1Sc1ccccc1C#N	7	0	-8	9	-4
C[C@@H]1CN([C@H](C)CO)C(=O)Cc2cc(NC(=O)Cc3cn(C)c4ccccc34)ccc2O[C@@H]1CN(C)C	nt	26*	nt	nt	14
CC(=O)NCc1ccc(C(=O)CN2C(=O)NC3(CCCCC3C)C2=O)s1 (stereo not drawn)	6	15*	-5	3	1
CC(=O)N(Cc1ccco1)c1nc(C(=O)Nc2ccc(Cl)cc2)c(C)s1	65*	nt	0	-2	nt
O=C(N[C@@H]1CC[C@@H](CCNS(=O)(=O)c2ccccc2)O[C@@H]1CO)c1cccc(F)c1	nt	4	nt	nt	0
Cc1noc(C)c1NC(=O)N(C)C[C@@H]1Oc2ccc(NC(=O)Nc3ccc(F)cc3)cc2CC(=O)N([C@@H](C)CO)C[C@H]1C	nt	-4	nt	nt	10
C[C@H]1CN([C@@H](C)CO)C(=O)c2cccc(NC(=O)Nc3ccc(C(F)(F)F)cc3)c2O[C@H]1CN(C)S(C)(=O)=O	nt	-2	nt	nt	10
COc1ccccc1C#Cc1cnc2c(c1)C(=O)N([C@@H](C)CO)C[C@H](C)[C@@H](CN(C)C)O2	nt	31*	nt	nt	0
CSc1ncc(Cl)c(C(=O)Nc2ccc(S(=O)(=O)N3CCOCC3)cc2)n1	90*	nt	0	6	nt
CCOC(=O)C1=CCN(S(=O)(=O)c2ccc(Br)cc2)C1c1cccc(C)c1 (stereo not drawn)	nt	nt	nt	nt	-4
N#CCCN(CCC#N)C(=O)C1c2ccccc2Oc2ccccc21	13	-1	4	-1	131*
SMILES	CRFR2-BP antag	SIRT5 block	PKA-R1A act	PKA-R2B activ	S100A4 inh HTS
CCOc1ccccc1N1CCN(C(=O)C2CSC3(C)CCC(=O)N23)CC1 (stereo not drawn)	72*	-8	3	17	-1
COc1cccc(C(=O)Nc2ccc3c(c2)C(=O)N(C)C[C@H](OC)[C@@H](C)CN(CCc2ccccc2)[C@@H](C)CO3)c1	nt	18*	nt	nt	-10
CCCCCCCCCOC(=O)C[n+]1csc(CCO)c1C	111*	nt	10	3	nt
COc1ccc(NC(=O)O[C@H]2[C@H](OC(=O)Nc3ccccc3)[C@H](OC(=O)Nc3ccccc3)[C@@H](OC)O[C@@H]2CO)cc1	nt	1	nt	nt	2
Clc1ccc(-n2cc(COCc3ccccc3)nn2)cc1	63*	-2	0	0	0
CO[C@H]1CN(C)C(=O)c2ccc(NC(C)=O)cc2OC[C@@H](C)N(C(=O)C2CCOCC2)C[C@H]1C	nt	-2	nt	nt	-37
CC(C)Cc1cc(C(=O)Nc2cccnc2)no1	5	-6	-8	13	-1
